In the library only some 2.2% were active in any assay of this set; here they are far more common.
DENV2 CPE = inhibitors of DENV2 cytopathic effect, primary screen, cell-based, plate reader, single concentration; DENV2-infected cells, cytopathic effect rescue; CPE inhibition, % at 9.99 µM; actives 1.7% (n = 350,000); AID 651640, 2012; in the data active = CPE inhibition above about 20%, passing the limit was not always enough; inconclusive = no clear call, values can overlap the other calls; tested in BHK-21 cells;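 note: 0% = median of neutral control wells and 100% = median of positive control wells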
E-selectin induc = E-selectin induction in HUVECs, primary screen, imaging, HUVEC, immunofluorescence imaging, single point | P16581 | normalized: neutral wells 0, TNF-alpha wells 100 | activation, % at 7.58 µM | actives 0.37% (n = 260,000) | AID 686992, 2013;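 active = mean E-selectin-positive cell signal at least 10% of the positive control, reached in at least 60% of replicates, without over 20% cell loss; inconclusive = no rule given, readout overlaps actives, possibly toxicity-flagged; inactive = the rest, including those meeting only one limit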
Target sequence (P16581 whole entry, looked up): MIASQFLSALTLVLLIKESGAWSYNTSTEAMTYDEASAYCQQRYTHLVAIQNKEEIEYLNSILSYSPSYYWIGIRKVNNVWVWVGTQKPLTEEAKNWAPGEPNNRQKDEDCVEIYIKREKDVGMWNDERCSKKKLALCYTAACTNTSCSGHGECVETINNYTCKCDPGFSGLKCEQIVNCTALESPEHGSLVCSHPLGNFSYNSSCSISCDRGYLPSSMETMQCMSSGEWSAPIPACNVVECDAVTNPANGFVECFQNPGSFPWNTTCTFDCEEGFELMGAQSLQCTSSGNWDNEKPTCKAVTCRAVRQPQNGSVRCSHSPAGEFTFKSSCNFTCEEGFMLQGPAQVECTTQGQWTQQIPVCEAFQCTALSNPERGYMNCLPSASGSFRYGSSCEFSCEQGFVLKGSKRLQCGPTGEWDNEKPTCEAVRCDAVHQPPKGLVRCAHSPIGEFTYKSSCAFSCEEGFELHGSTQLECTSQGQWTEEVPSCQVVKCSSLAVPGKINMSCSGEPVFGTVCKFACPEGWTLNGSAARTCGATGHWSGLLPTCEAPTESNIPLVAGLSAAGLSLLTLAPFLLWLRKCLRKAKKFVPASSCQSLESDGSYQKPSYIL
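Test system – human umbilical vein endothelial cells (HUVEC), E-selectin induction · Input – 3,000 HUVEC seeded per well · Buffer or medium – EGM-2, gelatin · Compound dosing – single-point compound dose · Detection – immunofluorescence imaging · Measure – percent E-selectin-positive cells · Controls – TNF-alpha high, DMSO low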
Statin myotox sup = suppressors of statin myotoxicity in C2C12 myotubes, primary screen, cell-based, single point, plate reader; C2C12 myotubes + simvastatin, ATP luminescence, 48 h; scaled: DMSO 0, geranylgeraniol control 100; rescue of ATP level, % at 7.49 µM; actives 0.78% (n = 330,000); AID 602340, 2012;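 active = mean ATP rescue above about 67%, or every replicate alone reaching that limit, limit read from the data, passing the limit was not always enough; inconclusive = no clear call, values can overlap the other calls; inactive = mean under the limit and some replicate under it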;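 note: myotubes were challenged with 10 µM simvastatin during compound exposure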
* marks the source's active call; other numbers are inactive results; ? = inconclusive; · = no result shown.

SMILES	DENV2 CPE	E-selectin induc	Statin myotox sup
CC(C)NC(=O)NCC[C@@H]1CC[C@@H](NC(=O)CCN2CCCCC2)[C@@H](CO)O1	·	0	-4
CC=Cc1ccc2n(c1=O)C[C@@H]1[C@@H](CO)[C@H](C(=O)NCc3ccc(F)cc3)N(CC)[C@H]21 (mixture of isomers)	-2	1	22
COc1ccc2c3c([nH]c2c1)[C@@H](CO)N(Cc1ccccc1)CC31CN(S(=O)(=O)c2ccc(C)cc2)C1	20*	0	·
CC1(C)CC(=O)C2=C(C1)N(c1cccnc1)C(N)=C(C#N)C2c1cccs1 (configuration not stated)	-5	·	·
CC(=O)N[C@H]1C=C[C@H](CC(=O)NCc2ccc(Cl)cc2)O[C@H]1CO	32*	0	-6
CC1(C)CC(=O)C2=C(C1)NC(=O)NC2c1ccccc1Cl (configuration not stated)	4	0	-7
C[C@H](CO)N1C[C@H](C)[C@H](CN(C)Cc2cccnc2)Oc2ncc(C#CC3(O)CCCC3)cc2C1=O	7	1	3
O=C(C[C@H]1CC[C@H]2[C@@H](COC[C@@H](O)CN2Cc2nccs2)O1)NCc1ccc(-c2ccccc2)cc1	3	0	11
C[C@H](CO)N1C[C@H](C)[C@@H](CN(C)S(=O)(=O)c2ccccc2)Oc2ccc(NC(=O)Nc3ccc(C(F)(F)F)cc3)cc2CC1=O	65*	0	·
Cc1ccc(O)c(NC(=O)c2cc(-c3ccc(F)cc3)on2)c1	9	0	27
C[C@@H]1CN([C@@H](C)CO)C(=O)c2cc(C3=CCCC3)cnc2O[C@H]1CN(C)C(=O)Nc1ccc(F)cc1	4	0	13
C/C=C/c1ccc([C@H]2[C@@H](CO)N3C(=O)CN(C(=O)c4cnccn4)C[C@@H]23)cc1	-10	1	·
C/C=C/c1ccc2c(c1)[C@H]1[C@H](CCN1S(=O)(=O)c1ccccc1F)[C@H](CO)N2	25*	0	-47
C[C@H](CO)N1C[C@H](C)[C@@H](CN(C)CC2CCOCC2)Oc2cc(-c3cccnc3)ccc2S1(=O)=O	3	0	-12
C[C@@H]1CN([C@H](C)CO)C(=O)c2cccc(NC(=O)c3cnccn3)c2O[C@H]1CN(C)C(=O)Nc1ccc2c(c1)OCO2	-3	0	-26
COc1cccc(NC(=O)N2CC[C@@H]3[C@H]2c2cc(-c4cccc(OC)c4)ccc2N(C)[C@H]3CO)c1	68*	0	·
N#CC(=Nc1cccc(F)c1)C1=C(O)c2ccccc2C1=O	32*	0	·
CCC(=O)c1ccc(OCC(=O)O)cc1	·	·	107*
C[C@H](CO)N1C[C@H](C)[C@H](CN(C)C(=O)Nc2ccc3c(c2)OCO3)Oc2c(NC(=O)Nc3ccc(C(F)(F)F)cc3)cccc2C1=O	-5	0	14
COc1ccc(S(=O)(=O)Nc2ccc3c(c2)C(=O)N([C@H](C)CO)C[C@@H](C)[C@@H](CN(C)Cc2ccncc2)OCCCC[C@@H](C)O3)cc1	5	0	·
CO[C@@H]1CN(C)C(=O)c2cc(NS(=O)(=O)c3ccccc3)ccc2OC[C@@H](C)NC[C@@H]1C	29*	0	-2
CO[C@@H]1CN(C)C(=O)c2ccc(NC(=O)Nc3ccccc3)cc2OC[C@H](C)N(C(C)=O)C[C@@H]1C	-2	0	-14
COc1ccc(S(=O)(=O)N(C)C[C@@H]2OCCCC[C@@H](C)Oc3ccc(NC(=O)Nc4ccc(C(F)(F)F)cc4)cc3C(=O)N([C@H](C)CO)C[C@H]2C)cc1	22*	1	-7
O=S1(=O)N[C@@H](Cc2ccccc2)COc2cc(N3CCOCC3)ccc21	54*	0	·
CC=Cc1ccc2n(c1=O)C[C@H]1[C@H](CO)[C@@H](C(=O)NCC)[C@@H]2N1Cc1ccccc1 (mixture of isomers)	5	-2	37
SMILES	DENV2 CPE	E-selectin induc	Statin myotox sup
C[C@@H]1CN([C@H](C)CO)S(=O)(=O)c2ccc(C3=CCCC3)cc2O[C@H]1CN(C)C(=O)Cc1ccncc1	-5	1	-18
Cc1ccc(Sc2ncccc2C(=O)NCc2cc([N+](=O)[O-])ccc2O)cc1C	58*	0	-6
C[C@H]1CN([C@@H](C)CO)C(=O)c2cccc(NC(=O)c3ccncc3)c2O[C@@H]1CN(C)S(=O)(=O)c1ccc(Cl)cc1	-4	·	2
CC1C=NC(S(=O)(=O)N2CC[C@@H]3[C@@H](CO)N(C)c4ccc(-c5ccc(F)cc5)cc4[C@@H]32)=N1 (some centres not stated)	21*	0	49
Cc1cccc(C)c1OC(=O)c1ccccc1	-2	0	5
Cc1ccc(-c2nc3ccccc3[nH]2)cc1NC(=O)c1ccco1	·	·	116*
N=C1/C(=C\c2ccc(-c3ccc(C(=O)O)cc3)o2)C(=O)N=C2SC=C(c3ccccc3)N12	6	·	-12
CCCC(=O)Nc1ccc2c(c1)C(=O)N(C)[C@H]1CC[C@H](CC(=O)Nc3ccccc3)O[C@H]1CO2	3	0	3
CO[C@@H]1CN(C)C(=O)c2ccc(NC(=O)c3ccccc3)cc2OC[C@H](C)N(C(=O)CN(C)C)C[C@H]1C	6	0	-3
C[C@H]1CN([C@@H](C)CO)C(=O)Cc2cc(N(C)C)ccc2O[C@H]1CN(C)S(C)(=O)=O	8	0	23
C[C@H]1CN([C@@H](C)CO)C(=O)c2cc(C3=CCCC3)cnc2O[C@H]1CN(C)C(=O)Cc1ccncc1	14	0	53
COc1ccc(CN2CCC(C(=O)NC(c3ccc4c(c3)OCO4)c3ccccn3)CC2)cc1 (configuration not stated)	100*	·	21
COc1cccc(-c2cn(CC[C@H]3CC[C@@H](NC(=O)CN(C)C)[C@H](CO)O3)nn2)c1	?	-1	1
C[C@@H]1CN([C@@H](C)CO)C(=O)c2cc(NS(=O)(=O)c3ccc(F)cc3)ccc2O[C@@H](C)CCCCO[C@H]1CN(C)C(=O)Cc1ccccc1	-24	0	·
COCCOc1cc(NC(=O)c2cccc(OC)c2)c(Cl)cc1Cl	-1	0	·
C[C@@H]1CN([C@@H](C)CO)C(=O)c2cc(NS(=O)(=O)c3ccccc3)ccc2O[C@H]1CN(C)C	8	0	-27
CN1[C@@H]2c3ccc(C4=CCCC4)c(=O)n3C[C@H]1[C@H](CO)[C@H]2C(=O)NC1Cc2ccccc2C1	-2	0	-26
C[C@@H]1CN([C@@H](C)CO)C(=O)c2cccc(N(C)C)c2O[C@H]1CN(C)Cc1ccc(Cl)c(Cl)c1	-1	0	-70
CN(C)C(=O)c1ccc(-c2ccc([C@@H]3[C@@H](C#N)N(C(=O)C4CCCC4)[C@H]3CO)cc2)cc1	-2	0	-22
COc1ccccc1C(=O)Nc1ccc2c(c1)OC[C@H](C)NC[C@H](C)[C@H](OC)CN(C)C2=O	-12	0	-8
COc1ccc(NC(=O)Nc2ccc3c(c2)C(=O)N([C@H](C)CO)C[C@H](C)[C@@H](CN(C)C(=O)Cc2ccccc2)OCCCC[C@H](C)O3)cc1	58*	0	·
CCCCNC(=O)O[C@H]1C[C@@H]2CCN3C(=O)CCC[C@H]([C@H]1Cc1ccccc1)[C@H]23	54*	·	10
CC(CCc1ccccc1)NC(=O)CN1CCN(Cc2ccc(Cl)cc2)C1=O (configuration not stated)	-2	0	67*
CC=Cc1ccc2n(c1=O)C[C@H]1[C@H](CO)[C@@H](C(=O)Nc3nccs3)N(C(=O)CC)[C@@H]21 (mixture of isomers)	58*	0	11
CCC(=O)N1CCc2cc(S(=O)(=O)CCC(=O)N3CCN(c4ccccc4)CC3)ccc21	4	·	-19
COc1ncc(C2=CC(=O)CC(C)(C)C2)cn1	31*	0	8
COc1ccc(CN(C)C[C@@H]2Oc3ccc(NC(=O)C4CC4)cc3CC(=O)N([C@@H](C)CO)C[C@H]2C)cc1	-9	-1	·
CC(C)(C)OC(=O)NCCOCCOCCNc1ncnc2ccc(Br)cc12	20*	·	·

Source: PubChem (Broad Institute)
